Here are results for 1 compound from ChEMBL document CHEMBL3822375, “Preclinical Characterization of 3β-(N-Acetyl l-cysteine methyl ester)-2aβ,3-dihydrogaliellalactone (GPA512), a Prodrug of a Direct STAT3 Inhibitor for the Treatment of Prostate Cancer” (J Med Chem, 2016).

Active and inactive are the calls of the source. No cut-off for these calls is given here.

In data set [1] the test system is Mus musculus. Description: Toxicity in CD1 mouse assessed as change in body weight at 40 mg/kg, administered as single dose through oral gavage measured on day 1 (reference value: 33.5 +/- 4.34 g). The data set is classed as organism-based. Conditions: in vivo.
Data set [2] deals with Mus musculus. Description: AUC (0 to t) in mouse plasma assessed as galiellalactone level at 40 mg/kg, po by LC-MS/MS analysis. To be noted: in vivo. Type of data set: ADME, organism-based. In outline: (§1)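 Single dose to mice; oral, iv or ip as listed, in 5% DMSO/50 mM citrate buffer pH 4.0 (dosing solutions 0.5, 2 or 5 mg/mL). Oral dosing at 20 mL/kg. Terminal blood under barbiturate anaesthesia at eight time-points to 8 h, n=3 mice per time-point, EDTA plasma. Acetonitrile precipitation with internal standard, LC-MS/MS against plasma calibration lines. Non-compartmental analysis on mean data, trapezoidal AUC.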

In data set [3] the test system is Mus musculus. Description: Effect on STAT3 phosphorylation in NMRI mouse xenografted with human DU145 cells at 40 mg/kg, po administered 5 times per week for 4 weeks by immunohistochemical analysis. Type of data set: functional, organism-based. Conditions: DU-145. In outline: (§2)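 Tumours from the oral DU145 xenograft study were fixed in formaldehyde and sectioned. IHC used the EnVision Flex kit with anti-Ki67 and anti-pSTAT3 antibodies, imaged at 10× bright field. Ki67 scored as Ki67-positive cells over total cells.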
A general note: In xenograft studies the graft and the host belong to different species.

The subject of data set [4] is Mus musculus. Nature of the data set: Toxicity in CD1 mouse assessed as change in body weight at 40 mg/kg, administered as single dose through oral gavage measured on day 4 (reference value: 34.68 +/- 4.71 g). The data set is classed as organism-based. Conditions: in vivo.
Data set [5] concerns Mus musculus. Description: Toxicity in NMRI mouse xenografted with human DU145 cells assessed as weight loss at 40 mg/kg, po administered 5 times per week for 4 weeks measured on day 26 and day 29. The data set is classed as organism-based, DU-145. To be noted: in vivo, 672 h. The essentials: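 Male NMRI-nude mice, 20 in total, were given 1.5 million DU145 cells subcutaneously in the flank. After 4 weeks they were split into two groups of 10. Each group was gavaged with 40 mg/kg or with vehicle (50 mM citrate buffer pH 4.0, 2% DMSO) daily, 5 times per week for 4 weeks. Body weight, behaviour, side effects and survival were monitored, and tumours were measured twice weekly by caliper.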

Data set [6] in a line: Downregulation of BCL2 mRNA expression in human DU145 cells xenografted in NMRI nude mouse at 40 mg/kg, po administered 5 times per week for 4 weeks by qPCR analysis. To be noted: DU-145. Type of data set: functional, organism-based. The essentials: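 Half of each DU145 xenograft tumour was snap frozen for mRNA. MCL1 and BCL2 measured by quantitative real-time PCR: 10 min at 95°C, then 40 cycles of 95°C 15 s and 60°C 60 s. Comparative Ct method, normalized to HMBS and SDHA.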

The subject of data set [7] is Mus musculus. Nature of the data set: Toxicity in CD1 mouse assessed as change in body weight at 200 mg/kg, administered as single dose through oral gavage measured on day 4 (reference value: 34.68 +/- 4.71 g). The data set is classed as organism-based. To be noted: in vivo.
Data set [8] has as its system Mus musculus. Nature of the data set: Toxicity in CD1 mouse assessed as effect on histopathological parameters at 40 to 400 mg/kg, administered as single dose through oral gavage. The data set is classed as organism-based. To be noted: in vivo. The essentials: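 Male CD1 mice, 7 weeks old, 5 per group, given one oral gavage dose of 40, 200 or 400 mg/kg in 50 mM citrate buffer, pH 4.0, 5% DMSO, alongside a vehicle control group. Clinical signs, clinical pathology and histopathology were assessed, with the study ending on day 8.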

For a further data set, the system named is DU-145. Nature of the data set: Antiproliferative activity against human DU145 cells xenografted in NMRI nude mouse assessed as reduction in Ki67 ratio at 40 mg/kg, po administered 5 times per week for 4 weeks by Ki67 staining-based immunohistochemical analysis. Type of data set: functional, organism-based. The essentials:
as §2

For data set [9], the system named is Mus musculus. Description: Tmax in mouse plasma assessed as galiellalactone level at 100 mg/kg, po by LC-MS/MS analysis. Type of data set: ADME, organism-based. Conditions: in vivo.
The nature of data set [10]: Chemical stability of the compound in phosphate buffer saline assessed as half life at 10 uM at pH 7.4 by LC-MS/MS analysis. Type of data set: physicochemical. Conditions: phosphate buffered saline. The essentials:
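Compound diluted from DMSO (or methanol) stock to 10 µM, 2% solvent final, n=2. Matrix was 0.1 M PBS pH 7.4, or […] HCl with 2 mg/mL NaCl adjusted to pH 1.2. Mixed on a shaker; sampled at nominal 5, 15, 30 and 60 min plus T=0. LC-MS/MS with internal standard; % remaining relative to T=0. Formation of parent also monitored.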

Data set [11] concerns Mus musculus. Description: AUC (0 to t) in mouse plasma assessed as galiellalactone level at 10 mg/kg, po by LC-MS/MS analysis. Type of data set: ADME, organism-based. To be noted: in vivo. In outline:
as §1

In data set [12] the test system is Mus musculus. Nature of the data set: AUC (0 to infinity) in mouse plasma assessed as galiellalactone level at 10 mg/kg, po by LC-MS/MS analysis. Type of data set: ADME, organism-based. Set-up: dose 10 mg/kg, route oral, time infinity. Conditions: in vivo. The essentials: as §1
The test system of data set [13] is Mus musculus. Nature of the data set: Cmax in mouse plasma assessed as galiellalactone level at 100 mg/kg, po by LC-MS/MS analysis. Type of data set: ADME, organism-based. Set-up: dose 100 mg/kg, route oral. Conditions: in vivo. In outline:
as §1

In data set [14] the test system is Mus musculus. Description: AUC (0 to infinity) in mouse plasma assessed as galiellalactone level at 100 mg/kg, po by LC-MS/MS analysis. Set-up: dose 100 mg/kg, time infinity, route oral. Conditions: in vivo. Type of data set: ADME, organism-based. The essentials: as §1
Another data set deals with Plasma. Description: Half life in human plasma assessed as formation of galiellalactone at 5 uM by LC-MS/MS analysis. The data set is classed as ADME, cell-free. In outline:
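Plasma of each species incubated at 37 °C with compound at 5 µM initial, 1% DMSO, n=2. Simvastatin and eucatropine run as controls. Aliquots taken at 0, 5, 15, 30 and 60 min and quenched with acetonitrile containing internal standard, then analysed by LC-MS/MS.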

Data set [15] deals with Mus musculus. Nature of the data set: Tmax in mouse plasma assessed as galiellalactone level at 40 mg/kg, po by LC-MS/MS analysis. The data set is classed as ADME, organism-based. Conditions: in vivo.
Data set [16] has as its system Mus musculus. Nature of the data set: Toxicity in CD1 mouse assessed as change in body weight at 40 mg/kg, administered as single dose through oral gavage measured on day 8 (reference value: 32.28 +/- 4.42 g). Type of data set: organism-based. Conditions: in vivo.
The nature of data set [17]: Antiproliferative activity against human DU145 cells after 72 hrs by WST-1 proliferation assay. Type of data set: functional, cell-based. Conditions: DU-145, 72 h. The essentials:
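Cells in RPMI-1640 (DU145, LNCaP, LNCaP-IL6+) or HAM's F-12 (PC3) with 10% FBS. DU145 and LNCaP-IL6+ seeded at 2 000 cells/well, LNCaP and PC3 at 5 000 cells/well, adhered 24 h, then exposed to compound for 72 h. WST-1 absorbance read at 450 nm with 630 nm reference. Background subtracted; expressed as percent of untreated cells.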
Background: Tetrazolium dyes change colour on reduction, which living cells bring about.

In data set [18] the test system is Mus musculus. Nature of the data set: Apparent half life in mouse plasma assessed as galiellalactone level at 40 mg/kg, po by LC-MS/MS analysis. Type of data set: ADME, organism-based. To be noted: in vivo. The essentials: as §1
For data set [19], the system named is Mus musculus. Nature of the data set: Toxicity in CD1 mouse assessed as change in body weight at 400 mg/kg, administered as single dose through oral gavage measured on day 8 (reference value: 32.28 +/- 4.42 g). The data set is classed as organism-based. To be noted: in vivo.

Turning to `COC(=O)[C@H](CS[C@H]1C2C(=O)O[C@@H]3CC[C@H](C[C@@H]1C)[C@]23O)NC(C)=O` (stereo partly specified), the Activity was 32.52 g in the data set with Mus musculus [1]; 33.68 g in the data set on Mus musculus [4]; “Non-toxic” with Mus musculus [5]; 35.3 g in the data set with Mus musculus [7]; “Non-toxic” with Mus musculus [8]; 31.12 g in the data set with Mus musculus [16]. Also, in the data set with Mus musculus [19], the Activity is recorded as 32.1 g. The AUCt stood at 213 µg/mL/min in the data set on Mus musculus [2] and 117 µg/mL/min with Mus musculus [11]. Moreover, the result in the data set on Mus musculus [3] was inactive. In addition, in data set [6], the outcome was Active. The inhibition result with DU-145 was “Active”. Besides, the Tmax with Mus musculus [9] and with Mus musculus [15] was 15 min in each case. For the same compound, the half-life at 10 µM in data set [10] is greater than 150 min. For the same compound, the AUC was 120 µg/mL/min with Mus musculus [12] and 679 µg/mL/min with Mus musculus [14]. Moreover, the Cmax in the data set with Mus musculus [13] is 7478 ng/mL. Moreover, in the data set on Plasma, the t1/2 was less than 5 min. The compound also returned a concentration for half-maximal inhibition (IC50) in data set [17] of 4.81 µM. In addition, the “t1/2(app)” value with Mus musculus [18] is 180 min.

One may read the Tmax as the time from dosing to the highest level. For orientation: half-life means the time in which the quantity being followed falls by half. The term Cmax denotes the highest concentration seen after dosing. In general, IC50 refers to the point on the concentration scale where inhibition reaches its midpoint. A higher IC50 goes with a need for much substance.
